Measured values gathered from unrelated publications.
Compare with care: the assays were run in different laboratories.
Target: Proto-oncogene tyrosine-protein kinase Src (SRC, Homo sapiens, UniProt P12931)

Compound | test | conditions | measurement | value
C[C@H]1CC[C@H](n2c3cnccc3c3cnc(Nc4ccc5c(n4)CCN(C(=O)CO)C5)nc32)CC1 | cell-free assay, competition with immobilised ligand | 1 µM | remaining binding | 65%
COc1ccc2oc(-c3ccc4nc(N)oc4c3)c/c(=N\c3ccccc3NC(=O)CCN)c2c1 | binding | 1 µM | remaining binding | 72%
CCCCC(=O)Nc1ccc(-c2ccc3ncn(CCC)c(=O)c3c2)cn1 | binding, competition with immobilised ligand | 0.5 µM | remaining binding | 97%
C=CC(=O)N1CCC([C@@H]2CCNc3c(C(N)=O)c(-c4ccc(Oc5ccccc5)cc4)nn32)CC1 | enzyme activity, inhibitor | 1 µM | inhibition | 42%
Cc1cc2c(C(N)=O)c(N)n(-c3c(C)ccc(O)c3C)c2nc1C | enzyme activity, inhibitor, TR-FRET | 3.333 µM | inhibition | 100%
CO[C@@H]1[C@H](N(C)C(=O)c2ccccc2)C[C@H]2O[C@]1(C)n1c3ccccc3c3c4c(c5c6ccccc6n2c5c31)C(=O)NC4 | enzyme activity, inhibitor | 1 µM | inhibition | 31%
N#Cc1ccc(NC(=O)Nc2ccccc2)cc1 | cell-free assay, competition with immobilised ligand | 25 µM | remaining binding | 100%
C#Cc1cc(-c2cc(Nc3nc(N[C@@H](C)c4ccc(F)cn4)ncc3Cl)n[nH]2)ccc1C=O | enzyme activity, inhibitor | 0.2 µM | inhibition | 37.7%
Cc1cc(O)c(-c2ccc([C@@H](C)CN(C)C)cc2)c2c1[nH]c(=O)c1sccc12 | enzyme activity, inhibitor | 0.1 µM | inhibition | -1.37%
Cc1ccc(NC(=O)c2ccnc(C(F)(F)F)c2)cc1-c1cc(OCCO)nc(N2CCOCC2)c1 | binding, competition with immobilised ligand | 1 µM | remaining binding | 100%
